Results reported in ChEMBL document CHEMBL3102848, “Carbamazepine derivatives with P2X4 receptor-blocking activity” (Bioorg Med Chem, 2014).

molecular target: T1, P2X purinoceptor 4 (Homo sapiens) (UniProt Q99571); assay: Antagonist activity at human P2X4 receptor expressed in human 1321N1 cells assessed as inhibition of ATP-induced cytosolic calcium influx at 300 uM preincubated for 30 mins followed by ATP addition by Fluo-4 AM dye-based fluorescence assay; format: cell-based
T1 sequence (whole entry): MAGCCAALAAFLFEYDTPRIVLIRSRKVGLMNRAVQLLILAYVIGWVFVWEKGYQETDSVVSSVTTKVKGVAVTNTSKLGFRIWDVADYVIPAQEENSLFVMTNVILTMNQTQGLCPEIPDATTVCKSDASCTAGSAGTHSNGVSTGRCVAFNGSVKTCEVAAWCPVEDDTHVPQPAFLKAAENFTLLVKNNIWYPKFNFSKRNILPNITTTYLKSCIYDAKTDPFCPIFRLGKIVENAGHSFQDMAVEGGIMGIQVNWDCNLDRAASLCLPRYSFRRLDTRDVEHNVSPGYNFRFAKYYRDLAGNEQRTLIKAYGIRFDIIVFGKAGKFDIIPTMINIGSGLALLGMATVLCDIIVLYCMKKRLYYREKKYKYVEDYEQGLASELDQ
In short: (§1)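 Human P2X4 stably transfected into 1321N1 astrocytoma cells. Inhibition of ATP-induced calcium influx measured as in earlier work. Compounds were first screened at a single high concentration, chosen according to their solubility.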

inhibition [%] | SMILES
82 | NC(=O)N1c2ccccc2C=Cc2cc(O)ccc21
99 | NC(=O)N1c2ccccc2C=Cc2ccc(O)cc21

molecular target: T1, P2X purinoceptor 4 (Homo sapiens); assay: Antagonist activity at human P2X4 receptor expressed in human 1321N1 cells assessed as inhibition of ATP-induced cytosolic calcium influx at 100 uM preincubated for 30 mins followed by ATP addition by Fluo-4 AM dye-based fluorescence assay; format: cell-based; in short: as §1

SMILES | inhibition [%]
COC1=Cc2ccccc2N(C(N)=O)c2ccccc21 | 34
C1=Cc2ccccc2N(Cc2ccccc2)c2ccccc21 | 34
O=C(N(CCO)CCO)N1c2ccccc2C=Cc2ccccc21 | 2
COc1ccc(CCNC(=O)N2c3ccccc3C=Cc3ccccc32)cc1 | 83
O=C(NCc1ccccc1)N1c2ccccc2C=Cc2ccccc21 | 75
CCCCNC(=O)N1c2ccccc2C=Cc2ccccc21 | 49
CCN(CC)C(=O)N1c2ccccc2C=Cc2ccncc21 | 52
CC(C)N(C(=O)c1cccc2c1Nc1ccccc1C=C2)C(C)C | 74
NC(=O)N1c2ccccc2CCc2ccccc21 | 35
O=C(Nc1ccncc1)N1c2ccccc2C=Cc2ccccc21 | 30
NC(=O)N1c2ccccc2CC(O)c2ccccc21 (racemic) [LICARBAZEPINE] | 28
O=C(N1CCOCC1)N1c2ccccc2C=Cc2ccccc21 | 50
O=C(c1ccccc1)N1c2ccccc2C=Cc2ccccc21 | 75
CCOC1Cc2ccccc2N(C(N)=O)c2ccccc21 (racemic) | 17
CN1CCC(NC(=O)N2c3ccccc3C=Cc3ccccc32)CC1 | 56
O=C(Nc1ccccc1)N1c2ccccc2C=Cc2ccccc21 | 49
O=C(NCCc1ccccc1)N1c2ccccc2C=Cc2ccccc21 | 107

Second part, the molecule after the results:

inhibition [%] | SMILES
21 | Cc1ccc2c(c1)N(C(N)=O)c1ccccc1C=C2
11 | NC(=O)N1c2ccccc2C=Cc2cc(F)ccc21
51 | COC(=O)N1c2ccccc2C=Cc2ccccc21
39 | CN(C)c1ccc2c(c1)N(C(N)=O)c1ccccc1C=C2
-2 | NC(=O)N1c2ccccc2C=Cc2ccc(F)cc21
47 | CNC(=O)N1c2ccccc2C=Cc2ccccc21
39 | CC(=O)N1c2ccccc2C=Cc2ccccc21
92 | CC(C)(C)NC(=O)N1c2ccccc2C=Cc2ccccc21
49 | CN(C)C(=O)N1c2ccccc2C=Cc2ccccc21
42 | CN(C)CCN(C)C(=O)N1c2ccccc2C=Cc2ccccc21
58 | CC(C)COC(=O)N1c2ccccc2C=Cc2ccccc21
80 | CNC1=Cc2ccccc2N(C(N)=O)c2ccccc21
30 | COc1ccc2c(c1)N(C(N)=O)c1ccccc1C=C2
35 | NC(=O)N1c2ccccc2C=Cc2ccccc21 [CARBAMAZEPINE]
91 | NC(=O)N1c2ccccc2C=Cc2c1ccc1ccccc21
72 | NC(=O)N1c2ccccc2C=Cc2ccc(C(F)(F)F)cc21
54 | CN(C)CCCNC(=O)N1c2ccccc2C=Cc2ccccc21
47 | CC(C)NC(=O)N1c2ccccc2C=Cc2ccccc21

molecular target: T1, P2X purinoceptor 4 (Homo sapiens); assay: Antagonist activity at human P2X4 receptor expressed in human 1321N1 cells assessed as inhibition of ATP-induced cytosolic calcium influx at 20 uM preincubated for 30 mins followed by ATP addition by Fluo-4 AM dye-based fluorescence assay; format: cell-based; in short: as §1

inhibition [%] | SMILES
0 | O=C(NC1CCC(O)CC1)N1c2ccccc2C=Cc2ccccc21 (stereo not given)
25 | CC(=O)O[C@H]1Cc2ccccc2N(C(N)=O)c2ccccc21 [ESLICARBAZEPINE ACETATE]

molecular target: T1, P2X purinoceptor 4 (Homo sapiens); assay: Antagonist activity at human P2X4 receptor expressed in human 1321N1 cells assessed as inhibition of ATP-induced cytosolic calcium influx at 10 uM preincubated for 30 mins followed by ATP addition by Fluo-4 AM dye-based fluorescence assay; format: cell-based; in short: as §1

inhibition [%] | SMILES
73 | O=C(OCc1ccccc1)N1c2ccccc2C=Cc2ccccc21
12 | NC(=O)N1c2ccccc2C=C(N)c2ccccc21
11 | NC1CCC(NC(=O)N2c3ccccc3C=Cc3ccccc32)CC1 (stereo not given)
1 | NC(=O)N1c2ccccc2C2OC2c2ccccc21 (stereo not given) [CARBAMAZEPINE EPOXIDE]
10 | NC(=O)N1c2ccccc2CC(=O)c2ccccc21 [OXCARBAZEPINE]

molecular target: T2, P2X purinoceptor 4 (Homo sapiens, UniProt Q99571); assay: Antagonist activity at human P2X4 receptor expressed in human 1321N1 cells assessed as inhibition of ATP-induced cytosolic calcium influx preincubated for 30 mins followed by ATP addition by Fluo-4 AM dye-based fluorescence assay; format: cell-based; in short: as §1
T2 sequence (Q99571 whole entry): T1 sequence (whole entry)

SMILES | IC50 [µM]
COC1=Cc2ccccc2N(C(N)=O)c2ccccc21 | > 100
C1=Cc2ccccc2N(Cc2ccccc2)c2ccccc21 | > 100
O=C(N(CCO)CCO)N1c2ccccc2C=Cc2ccccc21 | > 100
COc1ccc(CCNC(=O)N2c3ccccc3C=Cc3ccccc32)cc1 | 27.4
O=C(NCc1ccccc1)N1c2ccccc2C=Cc2ccccc21 | 78.9
O=C(OCc1ccccc1)N1c2ccccc2C=Cc2ccccc21 | 6.02
CCCCNC(=O)N1c2ccccc2C=Cc2ccccc21 | ≥ 100
CCN(CC)C(=O)N1c2ccccc2C=Cc2cccc(C(=O)N(C(C)C)C(C)C)c21 | 52.5
CCN(CC)C(=O)N1c2ccccc2C=Cc2ccncc21 | 100
CC(C)N(C(=O)c1cccc2c1Nc1ccccc1C=C2)C(C)C | 30.6
O=C(N1CCC(O)CC1)N1c2ccccc2C=Cc2ccccc21 | > 100
O=C(NC1CCC(O)CC1)N1c2ccccc2C=Cc2ccccc21 (stereo not given) | > 20
NC1CCC(NC(=O)N2c3ccccc3C=Cc3ccccc32)CC1 (stereo not given) | > 10
NC(=O)N1c2ccccc2CCc2ccccc21 | > 100
NC(=O)N1c2ccccc2C2OC2c2ccccc21 (stereo not given) [CARBAMAZEPINE EPOXIDE] | > 10
O=C(Nc1ccncc1)N1c2ccccc2C=Cc2ccccc21 | > 100
NC(=O)N1c2ccccc2CC(O)c2ccccc21 (racemic) [LICARBAZEPINE] | > 100
O=C(N1CCOCC1)N1c2ccccc2C=Cc2ccccc21 | ≥ 100
NC(=O)N1c2ccccc2CC(=O)c2ccccc21 [OXCARBAZEPINE] | > 10
O=C(c1ccccc1)N1c2ccccc2C=Cc2ccccc21 | 23.3
CCOC1Cc2ccccc2N(C(N)=O)c2ccccc21 (racemic) | > 100
CC(=O)O[C@H]1Cc2ccccc2N(C(N)=O)c2ccccc21 [ESLICARBAZEPINE ACETATE] | > 20
CN1CCC(NC(=O)N2c3ccccc3C=Cc3ccccc32)CC1 | ≥ 100
O=C(Nc1ccccc1)N1c2ccccc2C=Cc2ccccc21 | 100
O=C(NCCc1ccccc1)N1c2ccccc2C=Cc2ccccc21 | 36.2

The next lines start with the values.

IC50 [µM] | SMILES
> 100 | Cc1ccc2c(c1)N(C(N)=O)c1ccccc1C=C2
> 100 | NC(=O)N1c2ccccc2C=Cc2cc(F)ccc21
146 | NC(=O)N1c2ccccc2C=Cc2cc(O)ccc21
> 10 | NC(=O)N1c2ccccc2C=C(N)c2ccccc21
100 | COC(=O)N1c2ccccc2C=Cc2ccccc21
15.3 | CN(C)c1ccc2c(c1)N(C(N)=O)c1ccccc1C=C2
> 100 | NC(=O)N1c2ccccc2C=Cc2ccc(F)cc21
≥ 100 | CNC(=O)N1c2ccccc2C=Cc2ccccc21
> 100 | CC(=O)N1c2ccccc2C=Cc2ccccc21
13.8 | CC(C)(C)NC(=O)N1c2ccccc2C=Cc2ccccc21
≥ 100 | CN(C)C(=O)N1c2ccccc2C=Cc2ccccc21
≥ 100 | CN(C)CCN(C)C(=O)N1c2ccccc2C=Cc2ccccc21
100 | CC(C)COC(=O)N1c2ccccc2C=Cc2ccccc21
36.9 | CNC1=Cc2ccccc2N(C(N)=O)c2ccccc21
> 100 | COc1ccc2c(c1)N(C(N)=O)c1ccccc1C=C2
72.8 | NC(=O)N1c2ccccc2C=Cc2ccc(O)cc21
> 100 | NC(=O)N1c2ccccc2C=Cc2ccccc21 [CARBAMAZEPINE]
51.4 | NC(=O)N1c2ccccc2C=Cc2c1ccc1ccccc21
54.6 | NC(=O)N1c2ccccc2C=Cc2ccc(C(F)(F)F)cc21
100 | CN(C)CCCNC(=O)N1c2ccccc2C=Cc2ccccc21
19.2 | CC(C)NC(=O)N1c2ccccc2C=Cc2ccccc21
